Laboratory results taken from ChEMBL document CHEMBL5376019, “Design, synthesis and evaluation of 2-phenylpyrimidine derivatives as novel antifungal agents targeting CYP51” (RSC Med Chem, 2024).
Converted amounts (≈) assume the structure as drawn.

Key:
Format in all cases: functional
Candida albicans [1] = test: Antifungal activity against Candida albicans CPCC400616 assessed as fungal growth inhibition
How it was run: (§1)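 Broth microdilution per NCCLS M27-A3, with fluconazole as positive control. Assay medium was RPMI 1640 buffered with MOPS. Inocula were diluted to 1–5 × 10^3 CFU mL−1 and seeded in 96-well plates. Compounds were dissolved in DMSO and serially diluted in the growth medium. MIC was the read-out.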

Candida albicans [2] = test: Antifungal activity against Candida albicans ATCC SC5314 assessed as fungal growth inhibition; how it was run: as §1
Candida tropicalis = test: Antifungal activity against Candida tropicalis CGMCC 2.3739 assessed as fungal growth inhibition; how it was run: as §1
Cryptococcus neoformans = test: Antifungal activity against Cryptococcus neoformans CGMCC 2.3161 assessed as fungal growth inhibition; how it was run: as §1
Pichia kudriavzevii = test: Antifungal activity against Pichia kudriavzevii GIM 2.1 assessed as fungal growth inhibition; how it was run: as §1
Candida parapsilosis = test: Antifungal activity against Candida parapsilosis GIM 2.190 assessed as fungal growth inhibition; conditions: Lodderomyces parapsilosis; how it was run: as §1
Nakaseomyces glabratus = test: Antifungal activity against clinical isolate Candida glabrata assessed as fungal growth inhibition; how it was run: as §1

Row | Structure (SMILES) | MIC (Candida albicans [1]) | MIC (Candida albicans [2]) | MIC (Candida tropicalis) | MIC (Cryptococcus neoformans) | MIC (Pichia kudriavzevii) | MIC (Candida parapsilosis) | MIC (Nakaseomyces glabratus)
1 | O=C(NC(Cn1ccnc1)C(=O)c1ccccc1)c1noc2c1CCc1ccccc1-2 (configuration not stated) | 8 µg/mL (≈ 19.4 µM) | 8 µg/mL (≈ 19.4 µM) | 4 µg/mL (≈ 9.7 µM) |  |  |  | 
2 | O=C(NC(Cn1ccnc1)C(=O)c1ccccc1)c1cnc(-c2ccccc2F)nc1 (racemic) | > 64 µg/mL | > 64 µg/mL | > 64 µg/mL | > 64 µg/mL | > 64 µg/mL | > 64 µg/mL | > 64 µg/mL
3 | O=C(NC(Cn1ccnc1)C(=O)c1ccccc1)c1cnc(-c2ccccc2Cl)nc1 (racemic) | 16 µg/mL (≈ 37 µM) | 8 µg/mL (≈ 18.5 µM) | 4 µg/mL (≈ 9.26 µM) | > 64 µg/mL | 16 µg/mL (≈ 37 µM) | 32 µg/mL (≈ 74.1 µM) | > 64 µg/mL
4 | O=C(NC(Cn1ccnc1)C(=O)c1ccccc1)c1ccc(-c2ncccn2)cc1 (racemic) | > 64 µg/mL | > 64 µg/mL | > 64 µg/mL | > 64 µg/mL | > 64 µg/mL | > 64 µg/mL | > 64 µg/mL
5 | O=C(NC(Cn1ccnc1)C(=O)c1ccccc1)c1ccc(-c2cncnc2)cc1 (racemic) | > 64 µg/mL | > 64 µg/mL | > 64 µg/mL | > 64 µg/mL | > 64 µg/mL | > 64 µg/mL | > 64 µg/mL
6 | O=C(NC(Cn1ccnc1)C(=O)c1ccccc1)c1ccc(-c2ccncc2)cc1 (racemic) | 16 µg/mL (≈ 40.4 µM) | 8 µg/mL (≈ 20.2 µM) | 8 µg/mL (≈ 20.2 µM) | > 64 µg/mL | 16 µg/mL (≈ 40.4 µM) | > 64 µg/mL | > 64 µg/mL
7 | O=C(NC(Cn1ccnc1)C(=O)c1ccccc1)c1csc(-c2ccccc2)n1 (racemic) | > 64 µg/mL | > 64 µg/mL | > 64 µg/mL | > 64 µg/mL | > 64 µg/mL | > 64 µg/mL | > 64 µg/mL
8 | O=C(NC(Cn1ccnc1)C(=O)c1ccccc1)c1ccc(-c2ccccc2)cn1 (racemic) | > 64 µg/mL | > 64 µg/mL | > 64 µg/mL | > 64 µg/mL | > 64 µg/mL | > 64 µg/mL | > 64 µg/mL
9 | N#Cc1ccc(-c2ncc(C(=O)NC(Cn3ccnc3)C(=O)c3ccccc3)cn2)cc1 (racemic) | > 64 µg/mL | 4 µg/mL (≈ 9.47 µM) | > 64 µg/mL | > 64 µg/mL | > 64 µg/mL | > 64 µg/mL | > 64 µg/mL
10 | O=C(NC(Cn1ccnc1)C(=O)c1ccccc1)c1cc(-c2ccccc2)on1 (racemic) | 64 µg/mL (≈ 166 µM) | 32 µg/mL (≈ 82.8 µM) | > 64 µg/mL | > 64 µg/mL | > 64 µg/mL | > 64 µg/mL | > 64 µg/mL
11 | O=C(NC(Cn1ccnc1)C(=O)c1ccccc1)c1ccc(-c2ccoc2)cc1 (racemic) | > 64 µg/mL | 16 µg/mL (≈ 41.5 µM) | > 64 µg/mL | > 64 µg/mL | > 64 µg/mL | > 64 µg/mL | > 64 µg/mL
12 | O=C(NC(Cn1ccnc1)C(=O)c1ccccc1)c1cnc(-c2ccc(Cl)cc2F)nc1 (racemic) | > 64 µg/mL | > 64 µg/mL | > 64 µg/mL | > 64 µg/mL | > 64 µg/mL | > 64 µg/mL | > 64 µg/mL
13 | O=C(NC(Cn1ccnc1)C(=O)c1ccccc1)c1cnc(-c2ccc(OC(F)(F)F)cc2)nc1 (racemic) | > 64 µg/mL | > 64 µg/mL | > 64 µg/mL | > 64 µg/mL | > 64 µg/mL | > 64 µg/mL | > 64 µg/mL
14 | O=C(NC(Cn1ccnc1)C(=O)c1ccccc1)c1ccc(-c2cccnc2)cc1 (racemic) | 32 µg/mL (≈ 80.7 µM) | 8 µg/mL (≈ 20.2 µM) | > 64 µg/mL | > 64 µg/mL | > 64 µg/mL | > 64 µg/mL | > 64 µg/mL

Other lines, results leading:

Row | MIC (Candida albicans [1]) | MIC (Candida albicans [2]) | MIC (Candida tropicalis) | MIC (Cryptococcus neoformans) | MIC (Pichia kudriavzevii) | MIC (Candida parapsilosis) | MIC (Nakaseomyces glabratus) | Structure (SMILES)
15 | 32 µg/mL (≈ 77 µM) | 16 µg/mL (≈ 38.5 µM) | > 64 µg/mL | > 64 µg/mL | > 64 µg/mL | 64 µg/mL (≈ 154 µM) | > 64 µg/mL | O=C(NC(Cn1ccnc1)C(=O)c1ccccc1)c1cnc(-c2ccc(F)cc2)nc1 (racemic)
16 | 16 µg/mL (≈ 37 µM) | 8 µg/mL (≈ 18.5 µM) | 4 µg/mL (≈ 9.26 µM) | > 64 µg/mL | > 64 µg/mL | > 64 µg/mL | > 64 µg/mL | O=C(NC(Cn1ccnc1)C(=O)c1ccccc1)c1cnc(-c2ccc(Cl)cc2)nc1 (racemic)
17 | > 64 µg/mL | > 64 µg/mL | > 64 µg/mL | > 64 µg/mL | > 64 µg/mL | > 64 µg/mL | > 64 µg/mL | CC(C)(C)c1ccc(-c2ncc(C(=O)NC(Cn3ccnc3)C(=O)c3ccccc3)cn2)cc1 (racemic)
18 | > 64 µg/mL | > 64 µg/mL | > 64 µg/mL | > 64 µg/mL | > 64 µg/mL | > 64 µg/mL | > 64 µg/mL | CCc1ccc(-c2ncc(C(=O)NC(Cn3ccnc3)C(=O)c3ccccc3)cn2)cc1 (racemic)
19 | > 64 µg/mL | > 64 µg/mL | > 64 µg/mL | > 64 µg/mL | > 64 µg/mL | > 64 µg/mL | > 64 µg/mL | O=C(NC(Cn1ccnc1)C(=O)c1ccccc1)c1cnc(-c2cccc(C(F)(F)F)c2)nc1 (racemic)
20 | 16 µg/mL (≈ 40.3 µM) | 4 µg/mL (≈ 10.1 µM) | 8 µg/mL (≈ 20.1 µM) | > 64 µg/mL | 16 µg/mL (≈ 40.3 µM) | > 64 µg/mL | 32 µg/mL (≈ 80.5 µM) | O=C(NC(Cn1ccnc1)C(=O)c1ccccc1)c1cnc(-c2ccccc2)nc1 (racemic)
21 | > 64 µg/mL | > 64 µg/mL | > 64 µg/mL | > 64 µg/mL | > 64 µg/mL | > 64 µg/mL | > 64 µg/mL | Cc1ccc(-c2ncc(C(=O)NC(Cn3ccnc3)C(=O)c3ccccc3)cn2)cc1 (racemic)
22 | > 64 µg/mL | > 64 µg/mL | > 64 µg/mL | > 64 µg/mL | > 64 µg/mL | > 64 µg/mL | > 64 µg/mL | CC(C)c1ccc(-c2ncc(C(=O)NC(Cn3ccnc3)C(=O)c3ccccc3)cn2)cc1 (racemic)
23 | > 64 µg/mL | > 64 µg/mL | > 64 µg/mL | > 64 µg/mL | > 64 µg/mL | > 64 µg/mL | > 64 µg/mL | COc1ccc(-c2ncc(C(=O)NC(Cn3ccnc3)C(=O)c3ccccc3)cn2)cc1 (racemic)
24 | > 64 µg/mL | > 64 µg/mL | > 64 µg/mL | > 64 µg/mL | > 64 µg/mL | > 64 µg/mL | > 64 µg/mL | CC(C)(C)c1cccc(-c2ncc(C(=O)NC(Cn3ccnc3)C(=O)c3ccccc3)cn2)c1 (racemic)
25 | > 64 µg/mL | > 64 µg/mL | > 64 µg/mL | > 64 µg/mL | > 64 µg/mL | > 64 µg/mL | > 64 µg/mL | O=C(NC(Cn1ccnc1)C(=O)c1ccccc1)c1cnc(-c2cccc(OC(F)(F)F)c2)nc1 (racemic)
26 | 8 µg/mL (≈ 19.3 µM) | 2 µg/mL (≈ 4.81 µM) | 4 µg/mL (≈ 9.63 µM) | 32 µg/mL (≈ 77 µM) | 32 µg/mL (≈ 77 µM) | 16 µg/mL (≈ 38.5 µM) | 32 µg/mL (≈ 77 µM) | O=C(NC(Cn1ccnc1)C(=O)c1ccccc1)c1cnc(-c2cccc(F)c2)nc1 (racemic)
27 | > 64 µg/mL | > 64 µg/mL | > 64 µg/mL | > 64 µg/mL | > 64 µg/mL | > 64 µg/mL | > 64 µg/mL | CC(C)c1cccc(-c2ncc(C(=O)NC(Cn3ccnc3)C(=O)c3ccccc3)cn2)c1 (racemic)
28 | > 64 µg/mL | > 64 µg/mL | > 64 µg/mL | > 64 µg/mL | > 64 µg/mL | > 64 µg/mL | > 64 µg/mL | O=C(NC(Cn1ccnc1)C(=O)c1ccccc1)c1cnc(-c2cccc(Cl)c2)nc1 (racemic)
